Measured values reported in PMC6543826 (Bioorganic chemistry, 2018).
“And” between values parts separate entries of the source, which are not always exact repeats. Equal entries are not always repeated.

Columns and labels:
HCT-15 = test: cells; format: cell-based; settings: HCT-15, 10^−5 M, 48 h
SK-MEL-28 = test: cells; format: cell-based; settings: SK-MEL-28, 10^−5 M, 48 h
SK-MEL-5 = test: cells; format: cell-based; settings: SK-MEL-5, 10^−5 M, 48 h
NCI-H322M = test: cells; format: cell-based; settings: 10^−5 M, 48 h
PC-3 = test: cells; format: cell-based; settings: PC-3, 10^−5 M, 48 h
OVCAR-8 = test: cells; format: cell-based; settings: OVCAR-8, 10^−5 M, 48 h
DU-145 = test: cells; format: cell-based; settings: DU-145, 10^−5 M, 48 h
[1] = system: NCI-60 panel of tumor cell lines
NCI-H460 = test: cells; format: cell-based; settings: NCI-H460, 10^−5 M, 48 h
M14 = test: cells; format: cell-based; settings: M14, 10^−5 M, 48 h
SN12C = test: cells; format: cell-based; settings: 10^−5 M, 48 h
ERK2 = ERK2 (Rattus norvegicus, UniProt P63086); test: in vitro radioactive kinase assay, Ets-1 phosphorylation by ERK2; format: biochemical
Chain of ERK2 (P63086 whole entry): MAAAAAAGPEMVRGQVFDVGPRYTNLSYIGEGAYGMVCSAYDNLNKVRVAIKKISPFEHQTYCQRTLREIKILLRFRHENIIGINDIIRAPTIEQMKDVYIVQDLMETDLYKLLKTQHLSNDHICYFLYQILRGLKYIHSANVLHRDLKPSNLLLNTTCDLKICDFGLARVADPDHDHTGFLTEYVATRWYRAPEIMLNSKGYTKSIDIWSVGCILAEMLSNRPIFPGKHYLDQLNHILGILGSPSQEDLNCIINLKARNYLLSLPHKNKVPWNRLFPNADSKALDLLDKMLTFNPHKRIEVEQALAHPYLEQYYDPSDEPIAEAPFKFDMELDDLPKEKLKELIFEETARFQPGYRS
Method in brief: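 Activated rat ERK2 (2 nM) was tested with His-Ets-1 (1–138) at 28–30 °C in HEPES pH 7.5 buffer with 11 mM MgCl2, BSA and 5% DMSO. Reactions were started with [γ-32P]ATP (10 or 100 μM).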

SF-268 = test: cells; format: cell-based; settings: SF-268, 10^−5 M, 48 h
SNB-19 = test: cells; format: cell-based; settings: SNB-19, 10^−5 M, 48 h
OVCAR-3 = test: cells; format: cell-based; settings: OVCAR-3, 10^−5 M, 48 h
T-47D = test: cells; format: cell-based; settings: T-47D, 10^−5 M, 48 h
HOP-62 = test: cells; format: cell-based; settings: HOP-62, 10^−5 M, 48 h
MALME-3M = test: cells; format: cell-based; settings: MALME-3M, 10^−5 M, 48 h
SNB-75 = test: cells; format: cell-based; settings: SNB-75, 10^−5 M, 48 h
A549/ATCC = test: cells; format: cell-based; settings: A549/ATCC, 10^−5 M, 48 h
SF-539 = test: cells; format: cell-based; settings: SF-539, 10^−5 M, 48 h
HCT-116 = test: cells; format: cell-based; settings: HCT-116, 10^−5 M, 48 h
K-562 = test: cells; format: cell-based; settings: K-562, 10^−5 M, 48 h
KM 12 = test: cells; format: cell-based; settings: KM 12, 10^−5 M, 48 h
BT-549 = test: cells; format: cell-based; settings: BT-549, 10^−5 M, 48 h
MCF7 = test: cells; format: cell-based; settings: MCF7, 10^−5 M, 48 h
LOX IMVI = test: cells; format: cell-based; settings: 10^−5 M, 48 h
CCRF-CEM = test: cells; format: cell-based; settings: 10^−5 M, 48 h
UO-31 = test: cells; format: cell-based; settings: UO-31, 10^−5 M, 48 h
IGROV1 = test: cells; format: cell-based; settings: IGROV1, 10^−5 M, 48 h
NCI-H522 = test: cells; format: cell-based; settings: NCI-H522, 10^−5 M, 48 h
MDA-MB-468 = test: cells; format: cell-based; settings: MDA-MB-468, 10^−5 M, 48 h
HOP-92 = test: cells; format: cell-based; settings: HOP-92, 10^−5 M, 48 h
JNK2 = JNK2 (Homo sapiens, UniProt P45984); test: in vitro kinase assay, GST-c-Jun; format: biochemical
Chain of JNK2 (P45984 whole entry): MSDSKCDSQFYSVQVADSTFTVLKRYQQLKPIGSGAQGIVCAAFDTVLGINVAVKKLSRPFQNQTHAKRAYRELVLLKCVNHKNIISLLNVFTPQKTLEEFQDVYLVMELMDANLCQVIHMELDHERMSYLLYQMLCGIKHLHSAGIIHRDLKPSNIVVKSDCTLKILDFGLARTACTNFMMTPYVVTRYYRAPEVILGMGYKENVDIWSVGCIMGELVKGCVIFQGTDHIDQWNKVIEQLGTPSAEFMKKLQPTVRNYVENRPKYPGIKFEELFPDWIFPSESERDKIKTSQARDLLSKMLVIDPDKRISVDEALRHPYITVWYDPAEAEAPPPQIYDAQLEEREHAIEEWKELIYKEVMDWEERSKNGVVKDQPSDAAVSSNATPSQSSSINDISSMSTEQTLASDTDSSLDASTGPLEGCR

UACC-62 = test: cells; format: cell-based; settings: UACC-62, 10^−5 M, 48 h
U251 = test: cells; format: cell-based; settings: U251, 10^−5 M, 48 h

For `O=C1c2ccccc2C(=O)c2c1oc1c2c(=O)[nH]c2ccccc21` [3a, Naphtho[2′,3′:4,5]furo[3,2-c]quinoline-6,7,12(5H)-trione], the “Growth percent (G%)” value (HCT-15) was 44.70%, the “Growth percent (G%)” value (SK-MEL-28) was 112.03% and the “Growth percent (G%)” value (SK-MEL-5) was 79.73%. The “Growth percent (G%)” value (NCI-H322M) was 89.28%, the “Growth percent (G%)” value (PC-3) was 65.49% and the “Growth percent (G%)” value (OVCAR-8) was 35.61%. For the same compound, the “Growth percent (G%)” value (DU-145) was 82.02%, the “NCI Cytotoxicity Screening Average G%” value ([1]; Table 4, 10 μM one-dose screen) was 68% and the “Average G%” value ([1]; average over tested NCI-60 cell lines, 10^−5 M (10 μM), 48 h) was 68% and 68.19%. The “Growth percent (G%)” value (NCI-H460) was 68.27%, the “Growth percent (G%)” value (M14) was 73.38% and the “Growth percent (G%)” value (SN12C) was 70.40%. For the same compound, the “effect of excess Ets-1 (100 μM) on inhibition of ERK2” value (ERK2; 5 μM inhibitor, 100 μM vs 10 μM Ets-1, 100 μM ATP) was “did not rescue”, the IC50 (ERK2; ERK2 IC50, 100 μM ATP, 10 μM Ets-1) was 10.2 ± 1.2 µM and the IC50 (ERK2; ERK2 IC50 at 100 μM ATP /10mM Ets-1, Table 4, 100 μM ATP /10mM Ets-1) was 10.2 ± 1.2 µM. For the same compound, the “Growth percent (G%)” value (SF-268) was 91.30%, the “Growth percent (G%)” value (SNB-19) was 103.72% and the “Growth percent (G%)” value (OVCAR-3) was −14.81%. The “Growth percent (G%)” value (T-47D) was 22.52%, the “Growth percent (G%)” value (HOP-62) was 118.63% and the “Growth percent (G%)” value (MALME-3M) was 124.29%. The “Growth percent (G%)” value (SNB-75) was 112.98%, the “Growth percent (G%)” value (A549/ATCC) was 97.18% and the “Growth percent (G%)” value (SF-539) was 90.30%. The “Growth percent (G%)” value (HCT-116) was 55.46%, the “Growth percent (G%)” value (K-562) was 55.20% and the “Growth percent (G%)” value (KM 12) was 66.22%. The “Growth percent (G%)” value (BT-549) was 73.94%, the “Growth percent (G%)” value (MCF7) was 48.82% and the “Growth percent (G%)” value (LOX IMVI) was 56.12%. The “Growth percent (G%)” value (CCRF-CEM) was 20.72%, the “Growth percent (G%)” value (UO-31) was 60.44% and the “Growth percent (G%)” value (IGROV1) was 55.11%. The “Growth percent (G%)” value (NCI-H522) was 54.81%, the “Growth percent (G%)” value (MDA-MB-468) was −8.43% and the “Growth percent (G%)” value (HOP-92) was 71.42%. The IC50 (JNK2) was greater than 200 µM, the “ability to inhibit JNK2 (in words)” value (JNK2) was “did not show any ability to inhibit” and the “Growth percent (G%)” value (UACC-62) was 88.73%. For the same compound, the “Growth percent (G%)” value (U251) was 79.04%.
